Active and inactive are the calls of the source. No cut-off for these calls is given here.
Experiments:
NCI-H23 = experiment: Growth inhibition of human NCI-H23 cells incubated for 48 hrs by sulforhodamine B assay; type: functional; details: NCI-H23, 48 h
In short: (§1)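 NCI full panel screen: five 10-fold dilutions (10^-4–10^-8 M). GI50 is the molar concentration giving 50% inhibition of net cell growth.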

NCI-H322M = experiment: Growth inhibition of human NCI-H322M cells incubated for 48 hrs by sulforhodamine B assay; type: functional; in short: as §1
NCI-H460 = experiment: Growth inhibition of human NCI-H460 cells incubated for 48 hrs by sulforhodamine B assay; type: functional; details: NCI-H460, 48 h; in short: as §1
NCI-H522 = experiment: Growth inhibition of human NCI-H522 cells incubated for 48 hrs by sulforhodamine B assay; type: functional; details: NCI-H522, 48 h; in short: as §1
COLO 205 = experiment: Growth inhibition of human COLO205 cells incubated for 48 hrs by sulforhodamine B assay; type: functional; details: COLO 205, 48 h; in short: as §1
HCC 2998 = experiment: Growth inhibition of human HCC2998 cells incubated for 48 hrs by sulforhodamine B assay; type: functional; details: HCC 2998, 48 h; in short: as §1
HCT-116 = experiment: Growth inhibition of human HCT116 cells incubated for 48 hrs by sulforhodamine B assay; type: functional; details: HCT-116, 48 h; in short: as §1
HCT-15 = experiment: Growth inhibition of human HCT15 cells incubated for 48 hrs by sulforhodamine B assay; type: functional; details: HCT-15, 48 h; in short: as §1
SW-620 = experiment: Growth inhibition of human SW620 cells incubated for 48 hrs by sulforhodamine B assay; type: functional; details: SW-620, 48 h
In short: (§2)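 NCI full-panel human tumour cell screen. Cells were exposed to five 10-fold dilutions from 10^-4 to 10^-8 M. GI50 is the molar concentration giving 50% inhibition of net cell growth, and a mean graph midpoint was calculated across the panel.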

SF-539 = experiment: Growth inhibition of human SF539 cells incubated for 48 hrs by sulforhodamine B assay; type: functional; details: SF-539, 48 h; in short: as §1
SNB-19 = experiment: Growth inhibition of human SNB19 cells incubated for 48 hrs by sulforhodamine B assay; type: functional; details: SNB-19, 48 h; in short: as §2
LOX IMVI = experiment: Growth inhibition of human LOXIMVI cells incubated for 48 hrs by sulforhodamine B assay; type: functional; in short: as §1
Malme-3M = experiment: Growth inhibition of human MALME-3M cells incubated for 48 hrs by sulforhodamine B assay; type: functional; in short: as §1
SK-MEL-2 = experiment: Growth inhibition of human SK-MEL-2 cells incubated for 48 hrs by sulforhodamine B assay; type: functional; details: SK-MEL-2, 48 h; in short: as §2
SK-MEL-5 = experiment: Growth inhibition of human SK-MEL-5 cells incubated for 48 hrs by sulforhodamine B assay; type: functional; details: SK-MEL-5, 48 h; in short: as §2
UACC-62 = experiment: Growth inhibition of human UACC62 cells incubated for 48 hrs by sulforhodamine B assay; type: functional; details: UACC-62, 48 h; in short: as §2
IGROV-1 = experiment: Growth inhibition of human IGROV1 cells incubated for 48 hrs by sulforhodamine B assay; type: functional; details: IGROV-1, 48 h; in short: as §1
NCI/ADR-RES = experiment: Growth inhibition of human NCI/ADR-RES cells incubated for 48 hrs by sulforhodamine B assay; type: functional; in short: as §1
A498 = experiment: Growth inhibition of human A498 cells incubated for 48 hrs by sulforhodamine B assay; type: functional; details: A498, 48 h; in short: as §1
ACHN = experiment: Growth inhibition of human ACHN cells incubated for 48 hrs by sulforhodamine B assay; type: functional; in short: as §1
MCF7 [1] = experiment: Growth inhibition of human MCF7 cells incubated for 48 hrs by sulforhodamine B assay; type: functional; details: MCF7, 48 h; in short: as §1
Hs-578T = experiment: Growth inhibition of human Hs 578T cells incubated for 48 hrs by sulforhodamine B assay; type: functional; in short: as §1
T47D = experiment: Growth inhibition of human T47D cells incubated for 48 hrs by sulforhodamine B assay; type: functional; in short: as §2
MCF7 [2] = experiment: Induction of apoptosis in human MCF7 cells assessed as early apoptotic cells at 2 x 10^-6 M after 72 hrs by Annexin V/propidium iodide double staining-based flow cytometry (reference value: 1%); type: functional
In short: (§3)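 MCF-7 cells were grown in RPMI with 10% FBS, 2 mM L-glutamine and antibiotics at 37 °C in 5% CO2. They were seeded at 2.0 x 10^5 cells/cm2 in triplicate, left to adhere overnight, then treated for 72 h; DMSO 0.1% served as vehicle. Trypsinised cells at 2.0 x 10^5/mL were stained with annexin V-FITC and PI for 15 min at room temperature in the dark. At least 1.0 x 10^4 cells were gated into viable, early apoptotic, late apoptotic and necrotic quadrants.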

MCF7 [3] = experiment: Induction of apoptosis in human MCF7 cells assessed as late apoptotic cells at 2 x 10^-6 M after 72 hrs by Annexin V/propidium iodide double staining-based flow cytometry (reference value: 0%); type: functional; in short: as §3
MCF7 [4] = experiment: Induction of apoptosis in human MCF7 cells assessed as necrotic cells at 2 x 10^-6 M after 72 hrs by Annexin V/propidium iodide double staining-based flow cytometry (reference value: 0.1%); type: functional; in short: as §3
Caco-2 [5] = experiment: Cytotoxicity against human Caco2 cells assessed as reduction in cell viability after 72 hrs by MTT assay; type: cell-based; details: caco-2, 72 h
In short: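 Caco-2 cells grown in RPMI with 10% FBS and L-glutamine, then treated 15 days after confluence, once differentiated into normal intestinal-like cells. Seeded at 2 × 10^4 cells/well and exposed 72 h to 5–100 µM, DMSO 0.1% vehicle. MTT 2 h at 37 °C, formazan in DMSO, absorbance 570 nm. Vehicle control = 100%; LC50 from viability-versus-concentration plot. At least three experiments in triplicate.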

[6] = Selectivity index, ratio of LC50 for human Caco2 cells to GI50 for human MCF7 cells; type: toxicity; details: Caco2 cells (LC50) and MCF7 cells (GI50), read-out: Selectivity Index
In short: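 Caco-2 cells were differentiated to a normal intestinal-like state for 15 days after confluence, seeded at 2 x 10^4 cells/well in RPMI, and treated with 5–100 µM for 72 h. MTT was added for 2 h at 37 °C, formazan was dissolved in DMSO and read at 570 nm. LC50 came from viability-versus-concentration plots, with at least three experiments in triplicate. SI is the Caco-2 LC50 divided by the MCF-7 GI50.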

Caco-2 [7] = experiment: Cytotoxicity against human Caco2 cells assessed as reduction in cell survival at 25 to 100 uM after 72 hrs by MTT assay; type: cell-based; details: caco-2, 72 h
In short: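 Caco-2 cells, differentiated 15 days post-confluence, seeded at 2 x 10^4 cells/well and treated 72 h with 5–100 µM compound. MTT added (5 mg/mL in FBS-free medium), 2 h at 37 °C, formazan dissolved in DMSO, absorbance at 570 nm. Viability relative to vehicle control (100%); LC50 taken from the viability-concentration plot. At least three experiments in triplicate.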

MCF7 [8] = experiment: Cell cycle arrest in human MCF7 cells assessed as reduction in accumulation at G0/G1 phase at GI50 concentration after 48 hrs by propidium iodide-staining based flow cytometry; type: functional
In short: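 Cells were trypsinized, washed in cold PBS, and 1 x 10^6 cells stained with 20 µg/ml PI plus 200 µg/ml RNase for 30 min at room temperature in the dark. At least 1x 10^4 cells were analysed by flow cytometry. Mean±SD of three experiments in triplicate.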

SMILES | GI50 (NCI-H23) | GI50 (NCI-H322M) | GI50 (NCI-H460) | GI50 (NCI-H522) | GI50 (COLO 205) | GI50 (HCC 2998) | GI50 (HCT-116) | GI50 (HCT-15) | GI50 (SW-620) | GI50 (SF-539) | GI50 (SNB-19) | GI50 (LOX IMVI) | GI50 (Malme-3M) | GI50 (SK-MEL-2) | GI50 (SK-MEL-5) | GI50 (UACC-62) | GI50 (IGROV-1) | GI50 (NCI/ADR-RES) | GI50 (A498) | GI50 (ACHN) | also measured
COCCn1cc(-c2csc(-c3c[nH]c4ccc(Br)cc34)n2)c2cccnc21 | 3.21 µM | 11.8 µM | 3.07 µM | 2.17 µM | 3.22 µM | 3.8 µM | 3.84 µM | 3.14 µM | 3.3 µM | 7.34 µM | 12.2 µM | 2.67 µM | 3.66 µM | 6.82 µM | 3.24 µM | 4.2 µM | 4.06 µM | 2.86 µM | 3.02 µM | 3.04 µM | GI50 (MCF7 [1]): 1.79 µM; GI50 (Hs-578T): 4.44 µM; GI50 (T47D): 1.97 µM; Activity (MCF7 [2]): 36.3%; Activity (MCF7 [3]): 0%; Activity (MCF7 [4]): 0.1%; LC50 (Caco-2 [5]): 83.3 µM; selectivity ratio [6]: 46; Activity (Caco-2 [7]): Toxic
COCCn1cc(-c2csc(-c3c[nH]c4ccc(F)cc34)n2)c2cccnc21 | 3.88 µM | > 100 µM | 3.38 µM | 2.19 µM | 2.69 µM | 4.54 µM | 3.77 µM | 2.35 µM | 3.63 µM | 8.86 µM | 98 µM | 3.44 µM | 4.54 µM | 3.89 µM | 2.69 µM | 6.78 µM | 3.49 µM | 2.17 µM | 3.26 µM | 5.27 µM | GI50 (MCF7 [1]): 2.09 µM; GI50 (Hs-578T): 8.82 µM; GI50 (T47D): 0.65 µM; Activity (MCF7 [2]): 29.2%; Activity (MCF7 [3]): 0%; Activity (MCF7 [4]): 0.1%; Activity (MCF7 [8]): Active; LC50 (Caco-2 [5]): 96.1 µM; selectivity ratio [6]: 46; Activity (Caco-2 [7]): Toxic
COCCn1cc(-c2nc(-c3c[nH]c4ncccc34)cs2)c2cc(OC)ccc21 | 1.63 µM | 1.95 µM | 1.32 µM | 5.18 µM | 5.03 µM | 4.81 µM | 4.55 µM | 2.15 µM | 4.5 µM | 3.99 µM | 9.71 µM | 3.69 µM | 12.6 µM | 3.56 µM | 5.53 µM | 5.98 µM | 0.55 µM | 3.07 µM | 1.87 µM | 3.08 µM | GI50 (MCF7 [1]): 0.05 µM; GI50 (Hs-578T): 2.07 µM; GI50 (T47D): 0.04 µM; Activity (MCF7 [8]): Active; LC50 (Caco-2 [5]): < 100 µM; Activity (Caco-2 [7]): Non-Toxic
COCCn1cc(-c2csc(-c3c[nH]c4ccccc34)n2)c2cccnc21 | 4.58 µM | > 100 µM | 3.4 µM | 2.07 µM | 2.66 µM | 4.08 µM | 3.63 µM | 2.34 µM | 3.52 µM | 5.91 µM | 16.2 µM | 3.96 µM | 3.58 µM | 7.38 µM | 3.22 µM | 4.58 µM | 2.53 µM | 1.76 µM | 3.03 µM | 5.6 µM | GI50 (MCF7 [1]): 1.74 µM; GI50 (Hs-578T): 9.14 µM; GI50 (T47D): 0.42 µM; Activity (MCF7 [2]): 46.5%; Activity (MCF7 [3]): 0%; Activity (MCF7 [4]): 0.1%; Activity (MCF7 [8]): Active; LC50 (Caco-2 [5]): 71.4 µM; selectivity ratio [6]: 41; Activity (Caco-2 [7]): Toxic
